Measurements reported in ChEMBL document CHEMBL4316593 (Eur J Med Chem, 2019).

Assays:
[1] = Inhibition of RTK/PI3K/AKT/mTOR signaling in human U87 cells assessed as down regulation of TEX14 gene expression at cytotoxic IC50 measured after 48 hrs relative to control; format: cell-based; details: U-87MG ATCC
Summary of the method: (§1)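 Cells were exposed for 48hrs at 37°C in humidified 5% CO₂ to the compound at its previously determined IC₅₀, with Cisplatin at its IC₅₀ and an untreated negative control alongside. Each condition was run in triplicate. RNA was isolated from all samples by the same protocol. Genes were called differentially expressed by DESeq2 at q-value < 0.05 and fold change > 1.5.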

[2] = Inhibition of RTK/PI3K/AKT/mTOR signaling in human U87 cells assessed as up regulation of AXL gene expression at cytotoxic IC50 measured after 48 hrs relative to control; format: cell-based; details: U-87MG ATCC; summary of the method: as §1
[3] = Inhibition of RTK/PI3K/AKT/mTOR signaling in human U87 cells assessed as down regulation of BRMS1 gene expression at cytotoxic IC50 measured after 48 hrs relative to control; format: cell-based; details: U-87MG ATCC
Summary of the method: (§2)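 U87 cells grown in MEM with 10% FBS at 37°C, 5% CO2. Cells exposed to IC50 of test compound for 48 hrs, alongside untreated and cisplatin controls, each condition in triplicate. RNA isolated and profiled; differential expression called with DESeq2 (q-value < 0.05, fold change > 1.5), fold change versus untreated.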

[4] = system: MEF; assay: Cytotoxicity against MEF assessed as cell death at 100 uM measured after 48 hrs by trypan blue dye-based cell counting analysis; details: mouse
[5] = Inhibition of RTK/PI3K/AKT/mTOR signaling in human U87 cells assessed as down regulation of TAF13 gene expression at cytotoxic IC50 measured after 48 hrs relative to control; format: cell-based; details: U-87MG ATCC; summary of the method: as §1
[6] = Inhibition of RTK/PI3K/AKT/mTOR signaling in human U87 cells assessed as down regulation of XPO6 gene expression at cytotoxic IC50 measured after 48 hrs relative to control; format: cell-based; details: U-87MG ATCC; summary of the method: as §1
[7] = Inhibition of RTK/PI3K/AKT/mTOR signaling in human U87 cells assessed as up regulation of CAPN1 gene expression at cytotoxic IC50 measured after 48 hrs relative to control; format: cell-based; details: U-87MG ATCC; summary of the method: as §1
[8] = Inhibition of RTK/PI3K/AKT/mTOR signaling in human U87 cells assessed as up regulation of erythrocyte membrane protein band 4.1 gene expression at cytotoxic IC50 measured after 48 hrs relative to control; format: cell-based
[9] = Inhibition of RTK/PI3K/AKT/mTOR signaling in human U87 cells assessed as up regulation of macrophage stimulating 1 receptor gene expression at cytotoxic IC50 measured after 48 hrs relative to control; format: cell-based
[10] = Inhibition of RTK/PI3K/AKT/mTOR signaling in human U87 cells assessed as down regulation of ABCB8 gene expression at cytotoxic IC50 measured after 48 hrs relative to control; format: cell-based; details: U-87MG ATCC; summary of the method: as §2
[11] = system: U-87 MG; assay: Induction of oxidative stress in human U87 cells assessed as increase in redox level at cytotoxic IC50 measured after 5 hrs by H2DCFDA dye based fluorescence assay relative to control; format: functional, U-87MG ATCC
Summary of the method: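 Cells grown overnight, exposed to IC50 for 5 hrs at 37°C with negative, positive (H2O2) and blank controls, plus solvent baseline. Pelleted, loaded with 2 µM H2DCFDA for 30 min at 37°C, washed, resuspended in warm medium, 20 min at room temperature. Fluorescence read at ex 485/em 535 nm.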

[12] = system: U-87 MG; assay: Induction of apoptosis in human U87 cells assessed as change in GADD45A gene expression at cytotoxic IC50 measured after 48 hrs […] relative to control; format: functional, U-87MG ATCC; summary of the method: as §2
[13] = system: U-87 MG; assay: Induction of apoptosis in human U87 cells assessed as change in PIDD1 gene expression at cytotoxic IC50 measured after 48 hrs […] relative to control; format: functional, U-87MG ATCC; summary of the method: as §2
[14] = Inhibition of RTK/PI3K/AKT/mTOR signaling in human U87 cells assessed as down regulation of DAGLB gene expression at cytotoxic IC50 measured after 48 hrs relative to control; format: cell-based; details: U-87MG ATCC; summary of the method: as §2
[15] = system: U-87 MG; assay: Induction of apoptosis in human U87 cells assessed as change in ERN1 gene expression at cytotoxic IC50 measured after 48 hrs […] relative to control; format: functional, U-87MG ATCC; summary of the method: as §2
[16] = system: LN-229; assay: Cytotoxicity against human LN229 cells assessed as reduction in cell proliferation up to 200 uM by trypan blue dye-based cell counting analysis; format: functional; details: TDE = time-dependent effect
[17] = Inhibition of RTK/PI3K/AKT/mTOR signaling in human U87 cells assessed as down regulation of ZMAT2 gene expression at cytotoxic IC50 measured after 48 hrs relative to control; format: cell-based; details: U-87MG ATCC; summary of the method: as §1
[18] = Inhibition of RTK/PI3K/AKT/mTOR signaling in human U87 cells assessed as up regulation of RPL7L1 gene expression at cytotoxic IC50 measured after 48 hrs relative to control; format: cell-based; details: U-87MG ATCC; summary of the method: as §1
[19] = Inhibition of RTK/PI3K/AKT/mTOR signaling in human U87 cells assessed as up regulation of NCOR2 gene expression at cytotoxic IC50 measured after 48 hrs relative to control; format: cell-based; details: U-87MG ATCC; summary of the method: as §1
[20] = Inhibition of RTK/PI3K/AKT/mTOR signaling in human U87 cells assessed as down regulation of USP47 gene expression at cytotoxic IC50 measured after 48 hrs relative to control; format: cell-based; details: U-87MG ATCC; summary of the method: as §1
[21] = system: U-87 MG; assay: Induction of DNA damage in human U87 cells assessed as change in GADD45A gene expression at cytotoxic IC50 measured after 48 hrs […] relative to control; format: functional, U-87MG ATCC
Summary of the method: (§3)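 U87 expression profiling. Cells incubated 48hrs at 37°C, 5% CO₂ with the IC₅₀ concentration, alongside a cisplatin and an untreated control, in triplicate. RNA was isolated by one common protocol and profiled. DEGs were called with DESeq2 (q < 0.05, fold change > 1.5) and expressed as fold change versus untreated.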

[22] = Inhibition of RTK/PI3K/AKT/mTOR signaling in human U87 cells assessed as down regulation of CHST3 gene expression at cytotoxic IC50 measured after 48 hrs relative to control; format: cell-based; details: U-87MG ATCC; summary of the method: as §2
[23] = Inhibition of RTK/PI3K/AKT/mTOR signaling in human U87 cells assessed as up regulation of solute carrier family 4 member 2 gene expression at cytotoxic IC50 measured after 48 hrs relative to control; format: cell-based; details: U-87MG ATCC
[24] = Inhibition of RTK/PI3K/AKT/mTOR signaling in human U87 cells assessed as down regulation of ERCC3 gene expression at cytotoxic IC50 measured after 48 hrs relative to control; format: cell-based; details: U-87MG ATCC; summary of the method: as §2
[25] = Inhibition of RTK/PI3K/AKT/mTOR signaling in human U87 cells assessed as up regulation of ankyrin repeat domain 10 gene expression at cytotoxic IC50 measured after 48 hrs relative to control; format: cell-based; details: U-87MG ATCC
[26] = system: U-87 MG; assay: Induction of DNA damage in human U87 cells assessed as change in CDKN1A gene expression at cytotoxic IC50 measured after 48 hrs […] relative to control; format: functional, U-87MG ATCC; summary of the method: as §3

With `CC(=O)C(=NNc1ccccc1C#N)C(C)=O` as the compound, how does the log2FC [1] read?
Its log2FC is -3.88.

And the log2FC [2]?
Its log2FC is 1.89.

And the log2FC [3]?
Its log2FC is -0.813.

What about the Activity [4] of the same compound?
Its Activity is < 20%.

What about the log2FC [5] of the same compound?
The log2FC was -1.05.

What about the log2FC [6] of the same compound?
Its log2FC is -0.363.

And the log2FC [7]?
The log2FC was 0.475.

What about the log2FC [8] of the same compound?
The log2FC was 1.26.

What about the log2FC [9] of the same compound?
The log2FC was 0.723.

What about the log2FC [10] of the same compound?
Its log2FC is -0.871.

And the Activity [11]?
The Activity was 9.5%.

And the log2FC [12]?
The log2FC was -0.9679.

What about the log2FC [13] of the same compound?
The log2FC was 2.467.

What about the log2FC [14] of the same compound?
Its log2FC is -0.876.

And the log2FC [15]?
The log2FC was -1.369.

And the Activity [16]?
The Activity was “Tde”.

What about the log2FC [17] of the same compound?
The log2FC was -0.716.

What about the log2FC [18] of the same compound?
The log2FC was 0.536.

And the log2FC [19]?
Its log2FC is 0.558.

What about the log2FC [20] of the same compound?
The log2FC was -0.615.

And the “fold change (FC)” value [21]?
Its value is -0.9679.

And the log2FC [22]?
The log2FC was -1.06.

What about the log2FC [23] of the same compound?
Its log2FC is 1.04.

And the log2FC [24]?
Its log2FC is -0.491.

What about the log2FC [25] of the same compound?
Its log2FC is 1.12.

And the “fold change (FC)” value [26]?
The value was 1.296.
